{"source": "ChEMBL document CHEMBL1765019", "about": "“Design, synthesis and biological activity of thiazolidine-4-carboxylic acid derivatives as novel influenza neuraminidase inhibitors” (Bioorg Med Chem, 2011)", "target": "Neuraminidase (Influenza A virus, UniProt B4URF0)", "experiment": "Inhibition of influenza A virus neuraminidase assessed as cleavage of MUNANA substrate by fluorescence assay", "outline": "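Screening-kit NA enzyme, not from an avian H5N1 strain, incubated with buffer, substrate and inhibitor at 37 °C. Reaction stopped with stop solution. IC50 taken from percent inhibition plotted against inhibitor concentration; each point in duplicate.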", "data": [{"smiles": "NCC(=O)N1C(c2ccco2)SC[C@H]1C(=O)O", "note": "(mixture of isomers)", "values": [{"measurement": "IC50", "result": 0.98, "unit": "µM"}]}, {"smiles": "COc1cccc(C2SC[C@@H](C(=O)O)N2C(=O)Cc2ccccc2)c1O", "note": "(mixture of isomers)", "values": [{"measurement": "IC50", "result": 1.62, "unit": "µM"}]}, {"smiles": "N#Cc1ccc(C2SC[C@@H](C(=O)O)N2C(=O)CN)cc1", "note": "(mixture of isomers)", "values": [{"measurement": "IC50", "result": 0.81, "unit": "µM"}]}, {"smiles": "O=C(O)[C@@H]1CSC(c2ccccc2O)N1C(=O)Cc1ccccc1", "note": "(mixture of isomers)", "values": [{"measurement": "IC50", "result": 0.65, "unit": "µM"}]}, {"smiles": "N#Cc1ccc(C2N[C@H](C(=O)O)CS2)cc1", "note": "(mixture of isomers)", "values": [{"measurement": "IC50", "result": 23.4, "unit": "µM"}]}, {"smiles": "O=C(O)[C@@H]1CSC(c2ccccc2O)N1C(=O)CCl", "note": "(mixture of isomers)", "values": [{"measurement": "IC50", "result": 5.84, "unit": "µM"}]}, {"smiles": "O=C(O)c1ccccc1C1N[C@H](C(=O)O)CS1", "note": "(mixture of isomers)", "values": [{"measurement": "IC50", "result": 18.1, "unit": "µM"}]}, {"smiles": "O=C(O)[C@@H]1CSC(c2ccccc2O)N1", "note": "(mixture of isomers)", "values": [{"measurement": "IC50", "result": 20.2, "unit": "µM"}]}, {"smiles": "O=C(O)[C@@H]1CSC(c2ccco2)N1C(=O)CCl", "note": "(mixture of isomers)", "values": [{"measurement": "IC50", "result": 12.9, "unit": "µM"}]}, {"smiles": "O=C(O)[C@@H]1CSC(c2ccccc2)N1C(=O)Cc1ccccc1", "note": "(mixture of isomers)", "values": [{"measurement": "IC50", "result": 1.21, "unit": "µM"}]}, {"smiles": "O=C(O)[C@@H]1CSC(c2ccccc2)N1C(=O)CCl", "note": "(mixture of isomers)", "values": [{"measurement": "IC50", "result": 7.53, "unit": "µM"}]}, {"smiles": "O=C(O)c1ccccc1C1SC[C@@H](C(=O)O)N1C(=O)CCl", "note": "(mixture of isomers)", "values": [{"measurement": "IC50", "result": 10.7, "unit": "µM"}]}, {"smiles": "O=C(O)[C@@H]1CSC(c2ccccc2)N1", "note": "(mixture of isomers)", "values": [{"measurement": "IC50", "result": 21.3, "unit": "µM"}]}, {"smiles": "COc1cccc(C2SC[C@@H](C(=O)O)N2C(=O)CN)c1O", "note": "(mixture of isomers)", "values": [{"measurement": "IC50", "result": 0.14, "unit": "µM"}]}, {"smiles": "N#Cc1ccc(C2SC[C@@H](C(=O)O)N2C(=O)CCl)cc1", "note": "(mixture of isomers)", "values": [{"measurement": "IC50", "result": 8.64, "unit": "µM"}]}, {"smiles": "O=C(O)[C@@H]1CSC(c2ccco2)N1", "note": "(mixture of isomers)", "values": [{"measurement": "IC50", "result": 43.1, "unit": "µM"}]}, {"smiles": "NCC(=O)N1C(c2ccccc2[N+](=O)[O-])SC[C@H]1C(=O)O", "note": "(mixture of isomers)", "values": [{"measurement": "IC50", "result": 1.02, "unit": "µM"}]}, {"smiles": "O=C(O)[C@@H]1CSC(c2ccccc2[N+](=O)[O-])N1C(=O)Cc1ccccc1", "note": "(mixture of isomers)", "values": [{"measurement": "IC50", "result": 1.87, "unit": "µM"}]}, {"smiles": "COc1cccc(C2N[C@H](C(=O)O)CS2)c1O", "note": "(mixture of isomers)", "values": [{"measurement": "IC50", "result": 12.3, "unit": "µM"}]}, {"smiles": "NCC(=O)N1C(c2ccccc2)SC[C@H]1C(=O)O", "note": "(mixture of isomers)", "values": [{"measurement": "IC50", "result": 0.53, "unit": "µM"}]}, {"smiles": "NCC(=O)N1C(c2ccccc2C(=O)O)SC[C@H]1C(=O)O", "note": "(mixture of isomers)", "values": [{"measurement": "IC50", "result": 0.28, "unit": "µM"}]}, {"smiles": "O=C(O)c1ccccc1C1SC[C@@H](C(=O)O)N1C(=O)Cc1ccccc1", "note": "(mixture of isomers)", "values": [{"measurement": "IC50", "result": 1.92, "unit": "µM"}]}, {"smiles": "O=C(O)[C@@H]1CSC(c2ccccc2[N+](=O)[O-])N1", "note": "(mixture of isomers)", "values": [{"measurement": "IC50", "result": 22.5, "unit": "µM"}]}, {"smiles": "N#Cc1ccc(C2SC[C@@H](C(=O)O)N2C(=O)Cc2ccccc2)cc1", "note": "(mixture of isomers)", "values": [{"measurement": "IC50", "result": 2.47, "unit": "µM"}]}, {"smiles": "O=C(O)[C@@H]1CSC(c2ccccc2[N+](=O)[O-])N1C(=O)CCl", "note": "(mixture of isomers)", "values": [{"measurement": "IC50", "result": 7.65, "unit": "µM"}]}, {"smiles": "COc1cccc(C2SC[C@@H](C(=O)O)N2C(=O)CCl)c1O", "note": "(mixture of isomers)", "values": [{"measurement": "IC50", "result": 7.92, "unit": "µM"}]}, {"smiles": "O=C(O)[C@@H]1CSC(c2ccco2)N1C(=O)Cc1ccccc1", "note": "(mixture of isomers)", "values": [{"measurement": "IC50", "result": 2.89, "unit": "µM"}]}, {"smiles": "NCC(=O)N1C(c2ccccc2O)SC[C@H]1C(=O)O", "note": "(mixture of isomers)", "values": [{"measurement": "IC50", "result": 0.21, "unit": "µM"}]}]}
